Published values collected from several papers.
Each line is one published result; the experiments were not run side by side. pEC50: −log10 of the molar value. ≈ marks a conversion by molar mass, not a printed value.

SMILES	tested on	test	test system	setting	quantity	value
O=C1NC(=S)S/C1=C\c1ccc(-c2ccc(N(c3ccccc3)c3ccccc3)cc2)cc1	Staphylococcus epidermidis	microbial growth, broth dilution	ATCC12228	–	MIC	125 µg/mL (≈ 269 µM)
O=Cc1ccc(CO)o1	–	tubulin polymerisation, inhibitor	–	10 µM	inhibition	13.4%
O=C1NC(=S)N/C1=C\c1ccc(-c2ccc(N(c3ccccc3)c3ccccc3)cc2)cc1	Staphylococcus epidermidis	microbial killing, broth dilution	ATCC12228	–	MBC	> 1000 µg/mL
COC(=O)[C@]12CCC(C)(C)C[C@H]1C1=CC[C@@H]3[C@@]4(C)CC[C@@H]5O[C@H]([C@H](O)[C@@H](O)[C@H](O)[C@H](O)CO)OC[C@@]5(C)[C@@H]4CC[C@@]3(C)[C@]1(C)CC2	Leishmania mexicana	parasite growth, resazurin	–	50 µM, amastigote	inhibition	100%
O=c1ccc2cc3ccoc3cc2o1	–	tubulin polymerisation, inhibitor	–	10 µM	inhibition	30.1%
COc1cc(-c2ccc(-c3ccc(C(=N)N)nc3)s2)cc(OC)c1OC	HOP-62	cell growth or viability, SRB	–	–	GI50	2.79 µM
O=C(O)CN1C(=O)/C(=C/c2ccc(-c3ccc(N(c4ccccc4)c4ccccc4)cc3)cc2)SC1=S	Staphylococcus epidermidis	microbial killing, broth dilution	ATCC12228	–	MBC	7.8 µg/mL (≈ 14.9 µM)
CC[C@H](CC[C@@H](C)[C@H]1CC[C@H]2[C@@H]3CC=C4C[C@@H](O[C@@H]5O[C@H](CO)[C@@H](O)[C@H](O)[C@H]5O)CC[C@]4(C)[C@H]3CC[C@]12C)C(C)C	–	tubulin polymerisation, inhibitor	–	10 µM	inhibition	14.4%
CC1(C)CC[C@]2(C(=O)OCc3ccccc3[N+](=O)[O-])CC[C@]3(C)C(=CC[C@@H]4[C@@]5(C)CC[C@H](O)[C@@](C)(CO)[C@@H]5CC[C@]43C)[C@@H]2C1	Leishmania mexicana	parasite growth, resazurin	–	50 µM, amastigote	inhibition	100%
CC1(C)CC[C@]2(C)CC[C@]3(C)[C@H]4CC=C5[C@@H](CC[C@H](O)C5(C)C)[C@]4(C)CC[C@@]3(C)[C@@H]2C1	–	tubulin polymerisation, inhibitor	–	10 µM	inhibition	17%
CC1(C)CC[C@]2(CO)CC[C@]3(C)C(=CC[C@@H]4[C@@]5(C)CC[C@@H]6O[C@H]([C@H](O)[C@@H](O)[C@H](O)[C@H](O)CO)OC[C@@]6(C)[C@@H]5CC[C@]43C)[C@@H]2C1	Leishmania mexicana	parasite growth, resazurin	–	50 µM, amastigote	inhibition	99.1%
Cc1ccc(-c2nc3ccccc3s2)cc1NC(=O)c1cc([N+](=O)[O-])ccc1Cl	Leishmania mexicana	parasite growth	J774.A1	intracellular, amastigote	pEC50	< 5.00
O=C1NC(=S)N/C1=C\c1c2ccccc2c(-c2ccc(N(c3ccccc3)c3ccccc3)cc2)c2ccccc12	Staphylococcus epidermidis	microbial killing, broth dilution	ATCC12228	–	MBC	> 1000 µg/mL
CC1(C)CC[C@]2(NC(=O)N3CCCC3)CC[C@]3(C)C(=CC[C@@H]4[C@@]5(C)CC[C@H](O)[C@@](C)(CO)[C@@H]5CC[C@]43C)[C@@H]2C1	Leishmania mexicana	parasite growth, resazurin	–	50 µM, amastigote	inhibition	99%
Cc1ccc(-c2nc3ccccc3s2)cc1NC(=O)c1cc([N+](=O)[O-])c(N(C)C)cc1Cl	Leishmania mexicana	parasite growth	J774.A1	intracellular, amastigote	pEC50	< 5.00
C[C@H](O)[C@H](O)[C@@H](O)[C@@H](O)[C@@H]1OC[C@@]2(C)[C@@H]3CC[C@]4(C)[C@H](CC=C5[C@@H]6CC(C)(C)CC[C@]6(C(=O)O)CC[C@]54C)[C@@]3(C)CC[C@@H]2O1	Leishmania mexicana	parasite growth, resazurin	–	50 µM, amastigote	inhibition	100%
COc1c2ccoc2cc2oc(=O)ccc12	–	tubulin polymerisation, inhibitor	–	10 µM	inhibition	22.5%
CC1(C)CC[C@]2(C(=O)O)CC[C@]3(C)C(=CC[C@@H]4[C@@]5(C)CC[C@@H]6OCOC[C@@]6(C)[C@@H]5CC[C@]43C)[C@@H]2C1	Leishmania mexicana	parasite growth, resazurin	–	50 µM, amastigote	inhibition	97.5%
Cc1ccc(-c2nc3ccccc3s2)cc1NC(=O)c1cc([N+](=O)[O-])ccc1O	Leishmania mexicana	parasite growth	J774.A1	intracellular, amastigote	pEC50	< 5.00
O=c1cc(-c2ccc(O)c(O)c2)oc2cc(O)cc(O)c12	–	tubulin polymerisation, inhibitor	–	10 µM	inhibition	26.2%
O=C1NC(=S)S/C1=C\c1c2ccccc2c(-c2ccc(N(c3ccccc3)c3ccccc3)cc2)c2ccccc12	Staphylococcus epidermidis	microbial killing, broth dilution	ATCC12228	–	MBC	> 1000 µg/mL
C[C@@H]1O[C@@H](C[C@@H]2OC[C@@]3(C)[C@@H]4CC[C@]5(C)[C@H](CC=C6[C@@H]7CC(C)(C)CC[C@]7(C(=O)O)CC[C@]65C)[C@@]4(C)CC[C@@H]3O2)[C@@H](O)[C@H](O)[C@@H]1O	Leishmania mexicana	parasite growth, resazurin	–	50 µM, amastigote	inhibition	99.2%
C/C=C(/C)C(=O)O[C@@H]1[C@H](OC(C)=O)c2c(ccc3ccc(=O)oc23)OC1(C)C	–	tubulin polymerisation, inhibitor	–	10 µM	inhibition	24.8%
